Measurements taken from ChEMBL document CHEMBL5329221, “A covalent fragment-based strategy targeting a novel cysteine to inhibit activity of mutant EGFR kinase” (RSC Med Chem, 2023).
The source made the active and inactive calls. No cut-off for these calls is given here.

Tests used:
[1] = tested on: Epidermal growth factor receptor (Homo sapiens), P00533 [T790M,L858R,C797S,E865A,E866A,K867A]; experiment: Binding affinity to N-terminal His6-tagged human EGFR T790M/L858R/C797S/E865A/E866A/K867A mutant expressed in Sf9 cells at pH 7.4 incubated for 1 hrs by TOF-MS analysis
[2] = tested on: Epidermal growth factor receptor (Homo sapiens), P00533 [T790M,L858R,C797S,E865A,E866A,K867A]; experiment: Binding affinity to N-terminal His6-tagged human EGFR T790M/L858R/C797S/E865A/E866A/K867A mutant expressed in Sf9 cells at pH 7.4 assessed as covalent adduct formation incubated for 1 hrs by TOF-MS analysis
[3] = tested on: Epidermal growth factor receptor (Homo sapiens), P00533 [T790M,L858R,E865A,E866A,K867A]; experiment: Binding affinity to N-terminal His6-tagged human EGFR T790M/L858R/E865A/E866A/K867A mutant expressed in Sf9 cells at pH 7.4 assessed as covalent adduct formation preincubated with nazartinib followed by compound addition and measured after 1 hrs by TOF-MS analysis
[4] = tested on: Epidermal growth factor receptor (Homo sapiens), P00533 [L858R,T790M,C797S]; experiment: Inhibition of N-terminal His6-tagged human EGFR L858R/T790M/C797S mutant expressed in Sf9 cells assessed as decrease in substrate phosphorylation using Ulight-JAK1 peptide as substrate at 500 uMincubated for 1.5 hrs in presence of ATP by TR-FRET based LANCE Ultra kinase assay
[5] = target: Epidermal growth factor receptor (Homo sapiens, UniProt P00533, C797S/L858R/T790M); experiment: Inhibition of N-terminal His6-tagged human EGFR L858R/T790M/C797S mutant expressed in Sf9 cells assessed as decrease in substrate phosphorylation using Ulight-JAK1 peptide as substrate incubated for 1.5 hrs in presence of ATP by TR-FRET based LANCE Ultra kinase assay
Outline: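 LANCE Ultra TR-FRET assay with 0.25 nM EGFR_TM, 1 µM ATP, 50 nM ULight-JAK1 peptide, 50 mM HEPES pH 7.5, 10 mM MgCl2, 5 mM MnCl2, 1 mM DTT, 0.015% Brij35, 5% DMSO, 1.5 h at 23°C. EDTA stop, Eu-anti-pTyr PT66, 1 h. Signal is the 665/620 nm ratio, normalised to no-protein controls. IC50 from a four-parameter fit, otherwise % inhibition at the top concentration.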

[6] = tested on: Epidermal growth factor receptor (Homo sapiens), P00533 [T790M,L858R,E865A,E866A,K867A]; experiment: Binding affinity to N-terminal His6-tagged human EGFR T790M/L858R/E865A/E866A/K867A mutant expressed in Sf9 cells at pH 7.4 assessed as covalent adduct formation incubated for 1 hrs by TOF-MS analysis
[7] = target: Epidermal growth factor receptor (Homo sapiens) (UniProt P00533); experiment: Binding affinity to N-terminal twin Strep-tagged human wild type EGFR (694 to 1022 residues) expressed in Sf9 cells at pH 7.4 assessed as covalent adduct formation preincubated with maleimide followed by compound addition and measured after 1 hrs by TOF-MS analysis

Row | Activity [1] | Activity [2] | Activity [3] | inhibition [4] [%] | IC50 [5] [µM] | Activity [6] | Activity [7] | Compound
1 | Active | Active | inactive | 52.3 | > 500 | Active | inactive | C=CC(=O)Nc1ccccn1
2 | – | Active | – | – | – | Active | – | C=CC(=O)Nc1ccc2c(C)n(C)nc2c1
3 | – | Active | – | – | – | Active | – | C=CC(=O)Nc1ccc[nH]c1=O
4 | – | Active | – | – | – | Active | – | C=CC(=O)Nc1cccc(O)c1
5 | – | Active | – | – | – | Active | – | C=CC(=O)Nc1cccc2c1ncn2C
6 | Active | Active | inactive | – | – | Active | inactive | C=CC(=O)Nc1ccc2cccnc2c1
7 | – | – | – | – | 9 | – | – | C=CC(=O)Nc1cc(-c2cn(C)c3ccccc23)ccn1
8 | – | Active | – | – | – | Active | – | C=CC(=O)Nc1cccc(NC(C)=O)n1
9 | – | Active | – | – | – | Active | – | C=CC(=O)Nc1cccc(C(C)=O)c1
10 | – | – | – | – | 32 | – | – | C=CC(=O)Nc1cc(-c2ccccc2)ccn1
11 | Active | Active | inactive | – | – | Active | inactive | C=CC(=O)Nc1cc2ccccn2n1
12 | – | Active | – | – | – | Active | – | C=CC(=O)Nc1cc(N(C)C)n2nc(C)cc2n1
